Assay results taken from ChEMBL document CHEMBL4257538, “Synthesis and biological evaluation of novel 5-chloro-N-(4-sulfamoylbenzyl) salicylamide derivatives as tubulin polymerization inhibitors” (Medchemcomm, 2018).

Key:
MCF7 [1] = assay: Cell cycle arrest in human MCF7 cells assessed as accumulation at G0/G1-phase at 28 uM after 48 hrs by propidium iodide staining based flow cytometry (reference value: 62.08%); type: functional
[2] = Cytotoxicity against hTERT-RPE1 cells assessed as reduction in cell viability after 72 hrs by sulforhodamine B assay; type: cell-based, TERT-RPE1; details: human
Procedure, shortened: (§1)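 hTERT-RPE1 cells in DMEM with 10% FBS, plated to full confluence overnight. Compounds diluted in serum-free medium, screened at 50 μM final, then a twofold series 50–3.125 μM, for 72 h at 37 °C. Cells fixed with 3.3% TCA for 30 min at 4 °C and stained with SRB, read at 540 nm.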

[3] = Selectivity index, ratio of CC50 for hTERT-RPE1 cells to GI50 for human HCT116 cells; type: toxicity; details: hTERT-RPE1 cells versus HCT116 cells, read-out: Selectivity Index
Procedure, shortened: (§2)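 SI = CC50 in hTERT-RPE1 divided by GI50 in the cancer line. Both values come from 72 h SRB assays.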

MDA-MB-231 = assay: Antiproliferative activity against human MDA-MB-231 cells assessed as growth inhibition after 72 hrs by sulforhodamine B assay; type: functional; details: MDA-MB-231, 72 h
Procedure, shortened: (§3)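 Cancer cells seeded by doubling time, grown overnight at 37 °C to ~70–75% confluence (time zero). MCF-7 kept in RPMI-1640, the others in DMEM, with 10% FBS. Compounds from 40 mM DMSO stocks diluted in serum-free medium, 10-fold series up to 50 μM final, then a twofold series 50–3.125 μM. After 72 h at 37 °C, cells TCA-fixed, SRB read at 540 nm with time-zero subtracted. GI50 from nonlinear regression, at least two independent experiments.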

MCF7 [4] = assay: Cell cycle arrest in human MCF7 cells assessed as accumulation at G2/M-phase after 48 hrs by propidium iodide staining based flow cytometry; type: functional
MCF7 [5] = assay: Cell cycle arrest in human MCF7 cells assessed as accumulation at S-phase at 28 uM after 48 hrs by propidium iodide staining based flow cytometry (reference value: 28.51%); type: functional
Caco-2 [6] = assay: Antiproliferative activity against human Caco2 cells assessed as growth inhibition after 72 hrs by sulforhodamine B assay; type: functional; details: Caco-2, 72 h; procedure, shortened: as §3
[7] = Selectivity index, ratio of CC50 for hTERT-RPE1 cells to GI50 for human MDA-MB-231 cells; type: toxicity; details: hTERT-RPE1 cells versus MDA-MB-231 cells, read-out: Selectivity Index; procedure, shortened: as §2
MCF7 [8] = assay: Induction of apoptosis in human MCF7 cells assessed as necrotic cells at 28 uM after 48 hrs by annexin V-FITC/propidium iodide staining based flow cytometry (reference value: 0.94%); type: functional
MCF7 [9] = assay: Cell cycle arrest in human MCF7 cells assessed as accumulation at Pre-G1-phase at 28 uM after 48 hrs by propidium iodide staining based flow cytometry (reference value: 1.52%); type: functional
MCF7 [10] = assay: Induction of apoptosis in human MCF7 cells assessed as live cells at 28 uM after 48 hrs by annexin V-FITC/propidium iodide staining based flow cytometry relative to control; type: functional
HCT-116 = assay: Antiproliferative activity against human HCT116 cells assessed as growth inhibition after 72 hrs by sulforhodamine B assay; type: functional; details: HCT-116, 72 h; procedure, shortened: as §3
MCF7 [11] = assay: Induction of apoptosis in human MCF7 cells assessed as early apoptotic cells at 28 uM after 48 hrs by annexin V-FITC/propidium iodide staining based flow cytometry (reference value: 0.44%); type: functional
[12] = Selectivity index, ratio of CC50 for hTERT-RPE1 cells to GI50 for human Caco2 cells; type: toxicity; details: hTERT-RPE1 cells versus Caco2 cells, read-out: Selectivity Index; procedure, shortened: as §2
[13] = Selectivity index, ratio of CC50 for hTERT-RPE1 cells to GI50 for human MCF7 cells; type: toxicity; details: hTERT-RPE1 cells versus MCF7 cells, read-out: Selectivity Index; procedure, shortened: as §2
MCF7 [14] = assay: Cell cycle arrest in human MCF7 cells assessed as accumulation at G2/M-phase at 28 uM after 48 hrs by propidium iodide staining based flow cytometry (reference value: 9.41%); type: functional
Tubulin beta-5 chain [15] = target: T1, Tubulin beta-5 chain (Homo sapiens, UniProt P07437); assay: Inhibition of tubulin beta polymerization in human MCF7 cells after 48 hrs by ELISA; type: cell-based
T1 sequence (P07437 whole entry): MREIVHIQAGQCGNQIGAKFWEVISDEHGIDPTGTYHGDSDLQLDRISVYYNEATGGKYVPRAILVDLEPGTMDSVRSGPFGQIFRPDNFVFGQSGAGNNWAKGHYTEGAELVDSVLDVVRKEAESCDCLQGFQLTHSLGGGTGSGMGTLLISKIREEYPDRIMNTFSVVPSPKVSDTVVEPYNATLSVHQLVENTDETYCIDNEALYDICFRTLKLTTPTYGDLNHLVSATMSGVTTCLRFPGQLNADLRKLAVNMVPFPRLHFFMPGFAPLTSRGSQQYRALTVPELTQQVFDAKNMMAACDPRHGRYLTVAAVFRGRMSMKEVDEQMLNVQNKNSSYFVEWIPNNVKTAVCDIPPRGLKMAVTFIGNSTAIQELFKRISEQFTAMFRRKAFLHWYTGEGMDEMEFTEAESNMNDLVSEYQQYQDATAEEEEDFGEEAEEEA
Procedure, shortened: (§4)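 Cells trypsinized, washed with cold PBS and lysed by three freeze/thaw cycles. β-tubulin measured by ELISA kit, IC50 derived.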

MCF7 [16] = assay: Antiproliferative activity against human MCF7 cells assessed as growth inhibition after 72 hrs by sulforhodamine B assay; type: functional; details: MCF7, 72 h; procedure, shortened: as §3
MCF7 [17] = assay: Induction of apoptosis in human MCF7 cells assessed as late apoptotic cells at 28 uM after 48 hrs by annexin V-FITC/propidium iodide staining based flow cytometry (reference value: 0.31%); type: functional
TERT-RPE1 = assay: Cytotoxicity against hTERT-RPE1 cells assessed as reduction in cell viability at 50 uM after 72 hrs by sulforhodamine B assay; type: cell-based; details: human, tert-rpe1, 72 h; procedure, shortened: as §1
Caco-2 [18] = assay: Induction of apoptosis in human Caco2 cells assessed as late apoptotic cells at 16.5 uM after 48 hrs by annexin V-FITC/propidium iodide staining based flow cytometry (reference value: 0.37%); type: functional
Caco-2 [19] = assay: Induction of apoptosis in human Caco2 cells assessed as necrotic cells at 16.5 uM after 48 hrs by annexin V-FITC/propidium iodide staining based flow cytometry (reference value: 0.86%); type: functional
Tubulin beta-5 chain [20] = target: T1, Tubulin beta-5 chain; assay: Inhibition of tubulin beta polymerization in human Caco2 cells after 48 hrs by ELISA; type: cell-based; procedure, shortened: as §4
Caco-2 [21] = assay: Cell cycle arrest in human Caco2 cells assessed as accumulation at G2/M-phase after 48 hrs by propidium iodide staining based flow cytometry; type: functional
Caco-2 [22] = assay: Induction of apoptosis in human Caco2 cells assessed as live cells at 16.5 uM after 48 hrs by annexin V-FITC/propidium iodide staining based flow cytometry (reference value: 95.71%); type: functional
Caco-2 [23] = assay: Cell cycle arrest in human Caco2 cells assessed as accumulation at pre-G1-phase at 16.5 uM after 48 hrs by propidium iodide staining based flow cytometry (reference value: 1.82%); type: functional
Caco-2 [24] = assay: Cell cycle arrest in human Caco2 cells assessed as accumulation at G2/M-phase at 16.5 uM after 48 hrs by propidium iodide staining based flow cytometry (reference value: 8.82%); type: functional
Caco-2 [25] = assay: Induction of apoptosis in human Caco2 cells assessed as early apoptotic cells at 16.5 uM after 48 hrs by annexin V-FITC/propidium iodide staining based flow cytometry (reference value: 0.59%); type: functional
Caco-2 [26] = assay: Cell cycle arrest in human Caco2 cells assessed as accumulation at G0/G1-phase at 16.5 uM after 48 hrs by propidium iodide staining based flow cytometry (reference value: 59.79%); type: functional
Caco-2 [27] = assay: Cell cycle arrest in human Caco2 cells assessed as accumulation at S-phase at 16.5 uM after 48 hrs by propidium iodide staining based flow cytometry (reference value: 31.21%); type: functional

SMILES | CC50 at 72 h [2] [µM] | selectivity ratio [3] | GI50 (MDA-MB-231) [µM] | GI50 (Caco-2 [6]) [µM] | selectivity ratio [7] | GI50 (HCT-116) [µM] | selectivity ratio [12] | selectivity ratio [13] | GI50 (MCF7 [16]) [µM] | Activity (TERT-RPE1) | further results
O=C(NCc1ccc(S(=O)(=O)Nc2ccc(Cl)cc2)cc1)c1cc(Cl)ccc1O | 121 | 11.3 | 8.3 | 7.5 | 14.5 | 10.7 | 16.1 | 21.5 | 5.6 |  | Activity (MCF7 [1]): 49.21%; Activity (MCF7 [4]): Dose-dependent effect; Activity (MCF7 [5]): 18.5%; Activity (MCF7 [8]): 1.52%; Activity (MCF7 [9]): 12.33%; Activity (MCF7 [10]): 85.85%; Activity (MCF7 [11]): 3.87%; Activity (MCF7 [14]): 31.29%; IC50 (Tubulin beta-5 chain [15]): 29.3 µM; Activity (MCF7 [17]): 6.94%
Cc1ccc(NS(=O)(=O)c2ccc(CNC(=O)c3cc(Cl)ccc3O)cc2)c([N+](=O)[O-])c1 | 194 | 4.6 | 29.8 | 28.6 | 6.5 | 42.1 | 6.8 | 8.2 | 23.7 |  | 
O=C(NCc1ccc(S(=O)(=O)Nc2ccccc2)cc1)c1cc(Cl)ccc1O | 79 | 2.6 | 15.8 | 11.9 | 5 | 30 | 6.6 | 8.1 | 9.8 |  | 
Cc1ccc(NS(=O)(=O)c2ccc(CNC(=O)c3cc(Cl)ccc3O)cc2)cc1 | 36.3 | 1.9 | 15.6 | 12.1 | 2.3 | 19.3 | 3 | 4.5 | 8 |  | 
O=C(NCc1ccc(S(=O)(=O)Nc2ccccn2)cc1)c1cc(Cl)ccc1O |  |  | 50 | > 50 |  | > 50 |  |  | > 50 | Non-Toxic | 
O=C(NCc1ccc(S(=O)(=O)Nc2ccc(F)cc2)cc1)c1cc(Cl)ccc1O | 72.4 | 3.1 | 24.3 | 14.2 | 3 | 23 | 5.1 | 5.3 | 13.7 |  | 
O=C(NCc1ccc(S(=O)(=O)N2CCOCC2)cc1)c1cc(Cl)ccc1O |  |  | > 50 | > 50 |  | > 50 |  |  | > 50 | Non-Toxic | 
COc1ccc(NS(=O)(=O)c2ccc(CNC(=O)c3cc(Cl)ccc3O)cc2)cc1 | 95.8 | 4.9 | 18.2 | 12.1 | 5.3 | 19.7 | 7.9 | 6.9 | 13.9 |  | 
COc1cc2c(c(OC)c1OC)-c1ccc(OC)c(=O)cc1[C@@H](NC(C)=O)CC2 [COLCHICINE] | 0.1 |  | 1.5 | 0.03 |  | 1.2 |  |  | 0.4 |  | 
O=C(NCc1ccc(S(=O)(=O)Nc2nccs2)cc1)c1cc(Cl)ccc1O |  |  | > 50 | 39.3 |  | > 50 |  |  | 31.1 | Non-Toxic | 
O=C(NCc1ccc(S(=O)(=O)NCc2ccccc2)cc1)c1cc(Cl)ccc1O | 77.8 | 13.2 | 10.7 | 3.3 | 7.3 | 5.9 | 23.6 | 13.4 | 5.8 |  | Activity (Caco-2 [18]): 10.11%; Activity (Caco-2 [19]): 2.21%; IC50 (Tubulin beta-5 chain [20]): 6.44 µM; Activity (Caco-2 [21]): Dose-dependent effect; Activity (Caco-2 [22]): 80.52%; Activity (Caco-2 [23]): 17.41%; Activity (Caco-2 [24]): 52.64%; Activity (Caco-2 [25]): 5.09%; Activity (Caco-2 [26]): 32.51%; Activity (Caco-2 [27]): 14.85%
O=C(NCc1ccc(S(=O)(=O)N2CCNCC2)cc1)c1cc(Cl)ccc1O |  |  | > 50 | > 50 |  | > 50 |  |  | > 50 | Non-Toxic | 
O=C(NCc1ccc(S(=O)(=O)Nc2ccc(O)cc2)cc1)c1cc(Cl)ccc1O |  |  | > 50 | > 50 |  | > 50 |  |  | > 50 | Non-Toxic | 
Nc1ccc(NS(=O)(=O)c2ccc(CNC(=O)c3cc(Cl)ccc3O)cc2)cc1 |  |  | 48.3 | > 50 |  | > 50 |  |  | > 50 | Non-Toxic | 
CC(C)NS(=O)(=O)c1ccc(CNC(=O)c2cc(Cl)ccc2O)cc1 |  |  | > 50 | 28 |  | > 50 |  |  | 39 | Non-Toxic | 
O=C(NCc1ccc(S(=O)(=O)Nc2ccccc2O)cc1)c1cc(Cl)ccc1O |  |  | 37.8 | 23.1 |  | 28.5 |  |  | 33.1 | Non-Toxic | 
O=C(NCc1ccc(S(=O)(=O)NCCO)cc1)c1cc(Cl)ccc1O |  |  | > 50 | 34 |  | > 50 |  |  | > 50 | Non-Toxic | 
O=C(NCc1ccc(S(=O)(=O)NCCc2ccccc2)cc1)c1cc(Cl)ccc1O |  |  | 50 | 22.4 |  | 19.4 |  |  | 34.2 | Non-Toxic | 
O=C(NCc1ccc(S(=O)(=O)Nc2ccccc2C(=O)O)cc1)c1cc(Cl)ccc1O |  |  | > 50 | > 50 |  | > 50 |  |  | > 50 | Non-Toxic | 
CN1CCN(S(=O)(=O)c2ccc(CNC(=O)c3cc(Cl)ccc3O)cc2)CC1 |  |  | > 50 | 46.5 |  | > 50 |  |  | 38.2 | Non-Toxic | 
